The results in this text go back to the EternaBench riboswitch data.

The data set has as its system MS2 coat protein. Briefly: apparent Kd, MS2 coat protein; higher = weaker binding; RNA-MaP array; FMN 200 µM where present. Summed up:
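Designs were transcribed by stalled E. coli RNA polymerase on Illumina sequencing-chip clusters. They were titrated with SNAP-549-labelled MS2 coat protein from 0.7 or 1.5 nM, doubling to 3 µM, in 100 mM Tris-HCl pH 7.5, 80 mM KCl, 4 mM MgCl2, BSA, DTT, yeast tRNA and Tween-20, without and then with constant ligand. The apparent Kd is the median of filtered per-cluster fits after normalisation of green signal to red-channel RNA signal and control-cluster median Fmax.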

The mark [1] stands for this setting: designed as: ON switch for flavin mononucleotide, no ligand.
The mark [2] stands for this setting: ligand present: flavin mononucleotide, designed as: ON switch for flavin mononucleotide.
Setting [3] is: designed as: OFF switch for flavin mononucleotide, no ligand.
Setting [4] is: ligand present: flavin mononucleotide, designed as: OFF switch for flavin mononucleotide.

“UUUUCCGGGCAGAAGGGUCCUCACAUGAGGAUCACCCAUGUAAACGCGGAUAGGAUAUGCCACUGGGCUCGAUAAGAGUGGUUC”: the “apparent Kd” value under setting [1] was 409 nM and the “apparent Kd” value under setting [2] was 160 nM.
For the sequence “ACGUUUUUUGAGGAUAUGCGAUAUUUUUUUAUCGUAGAAGGCGAUACAUGAGGAUCACCCAUGUUUAUGGGCAU”, the “apparent Kd” value under setting [3] amounted to 197 nM and the “apparent Kd” value under setting [4] worked out at 204 nM.
Consider “AAGUUCUGAGGAUAUACAUAGAUUUACAUGAGGAUCACCCAUGUUCCUCUAUGUAUUAAUGUAGAAGGCAGAAGAA”, for which the “apparent Kd” value under setting [3] was 24.4 nM and the “apparent Kd” value under setting [4] came to 185 nM.
For “ACAUGAGGAUCACCCAUGUUUUCAGGGACUUCAAUUAUUUGUAGAAGGAUGUUUACUUGUUAGUCAUAGGAUAUACAAUUAAAU” the same measures were 12.2 nM and 12.9 nM.
For “AACCGACAUGAGGAUCACCCAUGUAAGGAUAUCCACGGACAACGCCAUAGUUGCCGGCGGAGAAGGUGCGUGGU” the same measures were 26 nM and 46 nM.
“GAAAAGGUAGGAUAUACGAAAACAAAGGGUAGAAACAAAACACAUGAGGAUCACCCAUGUAGAAGGACCAAAAG”: the “apparent Kd” value is, setting by setting: under setting [3], 36.4 nM; under setting [4], 233 nM.
For “CAUAACUUUUCUCAUGUAAACAUGAGGAUCACCCAUGUAAUGAGAAGGAGGAGGAAGAGAGAAUCCUAGGAUAUCAGAAUUGUU” the same measures were 6.41 nM and 6.84 nM.
As to “CUGAGGUCAGGAUAUGCAUGGCGGGACUUGCGUCGUGGCGUGGAGAAGGGACAUGAGGAUCACCCAUGUGGAGU”, the “apparent Kd” value by setting is: under setting [3], 79 nM; under setting [4], 54.2 nM.
Turning to “AAAAAGUAAGGAUAUCGGCGGCGGCGGAGGCGGCGGCGGCUCGAGAAGGUACAUGAGGAUCACCCAUGUAAAAA”, the “apparent Kd” value came to 29.2 nM under setting [3] and 15.3 nM under setting [4].
“GAACUGAAGCAUAGCUUUAGUCGUACAUGAGGAUCACCCAUGUAGGAUAUGGUAGGCAUAGCUUACUAGAAGGAUAGAGUGAUU”: the “apparent Kd” value under setting [3] came to 96.5 nM and the “apparent Kd” value under setting [4] is 67.9 nM.
For “GUUCAAGUAAAGGAUAUGUAGAGCCGCGAGGCCGCAGAAGGUUGCACAUGAGGAUCACCCAUGUCGUCUCUGAU” the same measures were 17.1 nM and 21.2 nM.
For “GUGUAGAUAGGAUAUACAUGAGUCUAGCGAAGCUAGAUUCUACAUGAGGAUCACCCAUGUAGAAGGGUCUACAC” the same measures were 15.9 nM and 18.5 nM.
For “UUUUUUGUUGUGAGGAUAUCGUAUUUUUUUUGUUACGAGAAGGCACAUGAGGAUCACCCAUGUUUCUUGAUGUU” the same measures were 13.6 nM and 28.6 nM.
As for “CAUAUGUGAGGAUAUGACAAUGGUAUCUUCGGAUACCAUUGUCAGAAGGCACAUGAGGAUCACCCAUGUGGAUC”, the “apparent Kd” value under setting [3] is 222 nM and the “apparent Kd” value under setting [4] is 30.7 nM.
As for “AACUCACAUGAGGAUCACCCAUGUGAGGAUAUGGUUUCGCUGGCCGUAGCCAGUGGAACCAGAAGGCGCAUGAU”, the “apparent Kd” value worked out at 20.1 nM under setting [3] and 20 nM under setting [4].
For “CCGGCUUAGUAGGAUAUCAGAGUCGAAAGACUCUGAGAAGGACUAACAUGAGGAUCACCCAUGUGUCCUACCGG” the same measures were 15.9 nM and 36 nM.
“UGCAUGCUAGGAUAUACGGGACAUUAGGGUUUGUCGUGUGGACAUGAGGAUCACCCAUGUAGAAGGAGCGUGCU”: the “apparent Kd” value came out at 49.5 nM under setting [3] and 207 nM under setting [4].
For the sequence “GAGCAGUGUAAAUAAACUCAAAUACAUGAGGAUCACCCAUGUAAGGAUAUGCAGUGGAAUACACUGCAGAAGGUACAUCACUGC”, the “apparent Kd” value reads like this: under setting [3], 14.3 nM; under setting [4], 20.5 nM.
For “GCUACGUCAGGAUAUCUGAUGUCUAACUUCGGUUAGACAUCAGAGAAGGGACAUGAGGAUCACCCAUGUAGCAG” the same measures were 114 nM and 112 nM.
For “UGCCGUUUAGGAUAUACAUGAGGAUCACCCAUGUGACACACAUAUUUUACAAAACCAUGUAGAAGGAAACGGCA” the same measures were 104 nM and 512 nM.
Turning to “AAAAAACAUGAGGAUCACCCAUGUCAAAAGACAUGAGGAUAUGUACAGACUUCGGUCUGUACAGAAGGCAUGUAAA”, the “apparent Kd” value reads like this: under setting [1], 321 nM; under setting [2], 30.8 nM.
As to “GUCAGCUCGUCAGGAUAUACGUCACUGCUUCGGCAGUGUGGUAAGAUCACAUGAGGAUCACCCAUGUAGAAGGGACGAGCUGAG”, the “apparent Kd” value runs as follows: under setting [3], 13.3 nM; under setting [4], 296 nM.
For “AUAUCACAAUUAGAACCAAUACGAACAUGAGGAUCACCCAUGUAGGAUAUGCUAGAAGUUGUGUUGCAGAAGGACAUAUACAUU” the same measures were 7.63 nM and 6.63 nM.
In the case of “AGGUAAGACUUAAUUGUGCUGGUGAGAAGGCAAAUGGUUGUGACCAACAUGAGGAUCACCCAUGUUGAGGAUAUCAUCGGUAUC”, the “apparent Kd” value came to 86.2 nM under setting [3] and 361 nM under setting [4].
